BindingDB's records for doi:10.1016/j.bmc.2012.05.040 (Imperial College, 2012)

Key:
[1] = target: T1, Tyrosine-protein phosphatase non-receptor type 1 (Homo sapiens, UniProt P18031); assay: Inhibition of PTP1B using 3-O-Methylfluorescein phosphate as substrate incubated for 10 mins prior to substrate addition by fluorometry
T1 sequence (P18031 whole entry): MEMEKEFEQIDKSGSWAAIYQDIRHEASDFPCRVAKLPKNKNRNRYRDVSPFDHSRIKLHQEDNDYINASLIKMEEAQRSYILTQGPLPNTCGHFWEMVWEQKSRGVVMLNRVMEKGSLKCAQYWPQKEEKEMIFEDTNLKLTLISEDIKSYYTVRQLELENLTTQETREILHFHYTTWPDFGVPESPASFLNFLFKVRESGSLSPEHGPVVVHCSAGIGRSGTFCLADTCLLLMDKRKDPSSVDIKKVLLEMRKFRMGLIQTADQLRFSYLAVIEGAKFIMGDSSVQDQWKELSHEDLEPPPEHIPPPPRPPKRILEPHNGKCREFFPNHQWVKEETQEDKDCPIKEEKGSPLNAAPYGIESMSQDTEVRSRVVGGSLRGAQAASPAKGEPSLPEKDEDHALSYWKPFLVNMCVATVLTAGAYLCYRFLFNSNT
Procedure, shortened: (§1)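 OMFP phosphatase assay, 20 °C, in 100 mM Tris pH 7.4 with 2 mM DTT. OMFP is taken from a 20 mM DMSO stock and diluted in 1% DMSO. It is used near each enzyme's KM, which is determined beforehand. Enzyme and arylstibonate are preincubated 10 min at RT, then OMFP is added. OMF release is read by fluorescence (ex 485, em 525 nm). Dose-response curves give IC50.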

[2] = target: T2, M-phase inducer phosphatase 3 (Homo sapiens, UniProt P30307); assay: Inhibition of N-terminal His-tagged Cdc25c catalytic domain expressed in Escherichia coli BL21(DE3) using 3-O-Methylfluorescein phosphate as substrate incubated for 10 mins prior to substrate addition by fluorometry; procedure, shortened: as §1
T2 sequence (P30307 whole entry): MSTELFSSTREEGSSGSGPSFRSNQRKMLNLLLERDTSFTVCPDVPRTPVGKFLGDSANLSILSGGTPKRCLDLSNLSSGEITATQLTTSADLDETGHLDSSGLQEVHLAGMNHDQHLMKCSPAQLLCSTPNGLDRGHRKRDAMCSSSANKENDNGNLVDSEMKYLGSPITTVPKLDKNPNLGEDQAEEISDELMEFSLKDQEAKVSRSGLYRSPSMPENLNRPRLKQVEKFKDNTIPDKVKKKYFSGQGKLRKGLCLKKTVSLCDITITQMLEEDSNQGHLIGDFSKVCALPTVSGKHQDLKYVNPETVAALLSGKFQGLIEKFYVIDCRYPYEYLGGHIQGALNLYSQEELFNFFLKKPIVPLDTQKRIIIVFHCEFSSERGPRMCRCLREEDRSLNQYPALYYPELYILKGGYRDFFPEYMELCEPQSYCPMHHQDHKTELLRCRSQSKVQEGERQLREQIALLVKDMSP

[3] = target: Dual specificity protein phosphatase 3 (Homo sapiens, UniProt P51452); assay: Inhibition of human recombinant His-tagged VHR using 3-O-Methylfluorescein phosphate as substrate incubated for 10 mins prior to substrate addition by fluorometry; procedure, shortened: as §1
Chain of Dual specificity protein phosphatase 3 (P51452 whole entry): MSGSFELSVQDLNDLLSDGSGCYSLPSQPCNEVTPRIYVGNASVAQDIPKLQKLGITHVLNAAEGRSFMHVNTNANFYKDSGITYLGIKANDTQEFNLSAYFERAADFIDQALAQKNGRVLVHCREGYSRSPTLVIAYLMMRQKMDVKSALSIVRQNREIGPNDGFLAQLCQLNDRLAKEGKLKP

[4] = target: T3, Receptor-type tyrosine-protein phosphatase beta (Homo sapiens, UniProt P23467); assay: Inhibition of PTP-beta receptor using 3-O-Methylfluorescein phosphate as substrate incubated for 10 mins prior to substrate addition by fluorometry; procedure, shortened: as §1
T3 sequence (P23467 whole entry): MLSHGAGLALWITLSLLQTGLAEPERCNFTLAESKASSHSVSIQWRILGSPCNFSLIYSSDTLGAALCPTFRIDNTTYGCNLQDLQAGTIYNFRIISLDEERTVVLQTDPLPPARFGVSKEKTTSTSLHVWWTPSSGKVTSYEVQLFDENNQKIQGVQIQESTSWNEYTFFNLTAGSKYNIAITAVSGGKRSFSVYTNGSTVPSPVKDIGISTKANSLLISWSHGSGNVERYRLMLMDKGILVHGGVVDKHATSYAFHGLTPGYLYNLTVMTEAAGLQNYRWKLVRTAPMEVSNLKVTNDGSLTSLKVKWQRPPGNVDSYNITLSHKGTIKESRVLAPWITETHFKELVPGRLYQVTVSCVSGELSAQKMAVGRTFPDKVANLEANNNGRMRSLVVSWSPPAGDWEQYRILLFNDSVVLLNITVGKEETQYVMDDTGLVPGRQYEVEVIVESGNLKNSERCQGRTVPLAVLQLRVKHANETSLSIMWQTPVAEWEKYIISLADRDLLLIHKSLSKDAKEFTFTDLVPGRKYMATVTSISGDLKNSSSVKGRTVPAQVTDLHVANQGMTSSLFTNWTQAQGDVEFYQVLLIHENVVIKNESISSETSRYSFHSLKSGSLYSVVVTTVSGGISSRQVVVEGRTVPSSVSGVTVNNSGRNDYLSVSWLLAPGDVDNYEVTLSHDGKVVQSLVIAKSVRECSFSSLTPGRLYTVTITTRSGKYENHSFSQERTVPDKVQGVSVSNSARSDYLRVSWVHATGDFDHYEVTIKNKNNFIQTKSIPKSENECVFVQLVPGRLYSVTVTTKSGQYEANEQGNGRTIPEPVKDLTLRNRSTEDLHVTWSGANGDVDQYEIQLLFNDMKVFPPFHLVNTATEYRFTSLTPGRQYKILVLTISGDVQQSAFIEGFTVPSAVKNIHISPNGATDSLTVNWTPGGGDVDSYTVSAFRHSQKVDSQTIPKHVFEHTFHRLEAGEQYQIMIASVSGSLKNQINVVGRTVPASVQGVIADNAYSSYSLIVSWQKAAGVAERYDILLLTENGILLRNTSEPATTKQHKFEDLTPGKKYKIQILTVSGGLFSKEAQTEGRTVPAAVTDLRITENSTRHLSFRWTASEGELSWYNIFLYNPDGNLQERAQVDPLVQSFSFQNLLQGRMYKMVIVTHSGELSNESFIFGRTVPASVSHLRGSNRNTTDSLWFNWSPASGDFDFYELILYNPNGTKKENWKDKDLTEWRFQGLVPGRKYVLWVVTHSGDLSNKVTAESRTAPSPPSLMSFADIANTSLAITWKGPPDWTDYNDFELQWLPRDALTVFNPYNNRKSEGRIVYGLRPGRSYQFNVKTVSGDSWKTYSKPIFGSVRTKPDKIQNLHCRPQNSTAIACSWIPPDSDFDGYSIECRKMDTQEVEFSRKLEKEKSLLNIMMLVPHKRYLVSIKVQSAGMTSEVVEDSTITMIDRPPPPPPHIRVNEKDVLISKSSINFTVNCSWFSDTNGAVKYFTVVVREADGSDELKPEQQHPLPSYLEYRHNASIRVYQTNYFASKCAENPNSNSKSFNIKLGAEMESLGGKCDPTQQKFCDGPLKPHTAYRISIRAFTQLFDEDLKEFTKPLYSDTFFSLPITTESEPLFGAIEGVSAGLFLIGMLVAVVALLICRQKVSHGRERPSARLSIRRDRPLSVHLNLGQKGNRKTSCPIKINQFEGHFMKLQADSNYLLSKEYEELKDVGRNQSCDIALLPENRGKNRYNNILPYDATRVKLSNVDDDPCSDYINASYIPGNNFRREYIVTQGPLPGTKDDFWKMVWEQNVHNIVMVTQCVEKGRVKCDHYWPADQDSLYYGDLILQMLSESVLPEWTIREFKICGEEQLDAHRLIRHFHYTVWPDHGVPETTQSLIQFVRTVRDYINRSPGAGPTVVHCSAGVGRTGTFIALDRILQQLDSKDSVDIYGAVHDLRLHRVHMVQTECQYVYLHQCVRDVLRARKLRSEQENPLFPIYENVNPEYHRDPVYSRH

[5] = target: T4, Dual specificity protein phosphatase 6 (Homo sapiens, UniProt Q16828); assay: Inhibition of MKP3 using 3-O-Methylfluorescein phosphate as substrate incubated for 10 mins prior to substrate addition by fluorometry; procedure, shortened: as §1
T4 sequence (Q16828 whole entry): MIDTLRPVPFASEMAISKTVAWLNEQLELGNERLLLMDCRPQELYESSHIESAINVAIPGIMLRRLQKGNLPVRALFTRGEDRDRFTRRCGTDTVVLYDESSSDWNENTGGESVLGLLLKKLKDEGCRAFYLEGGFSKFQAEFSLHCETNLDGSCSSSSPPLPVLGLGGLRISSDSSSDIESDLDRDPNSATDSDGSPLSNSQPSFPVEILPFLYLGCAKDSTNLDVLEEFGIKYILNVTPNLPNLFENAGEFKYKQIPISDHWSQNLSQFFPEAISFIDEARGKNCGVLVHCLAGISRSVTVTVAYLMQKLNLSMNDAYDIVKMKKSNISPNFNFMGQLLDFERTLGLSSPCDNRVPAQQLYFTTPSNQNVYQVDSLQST

[6] = target: Phosphatidylinositol 3,4,5-trisphosphate 3-phosphatase and dual-specificity protein phosphatase PTEN (Homo sapiens, UniProt P60484); assay: Inhibition of human PTEN using 3-O-Methylfluorescein phosphate as substrate incubated for 10 mins prior to substrate addition by fluorometry; procedure, shortened: as §1
Chain of Phosphatidylinositol 3,4,5-trisphosphate 3-phosphatase and dual-specificity protein phosphatase PTEN (P60484 whole entry): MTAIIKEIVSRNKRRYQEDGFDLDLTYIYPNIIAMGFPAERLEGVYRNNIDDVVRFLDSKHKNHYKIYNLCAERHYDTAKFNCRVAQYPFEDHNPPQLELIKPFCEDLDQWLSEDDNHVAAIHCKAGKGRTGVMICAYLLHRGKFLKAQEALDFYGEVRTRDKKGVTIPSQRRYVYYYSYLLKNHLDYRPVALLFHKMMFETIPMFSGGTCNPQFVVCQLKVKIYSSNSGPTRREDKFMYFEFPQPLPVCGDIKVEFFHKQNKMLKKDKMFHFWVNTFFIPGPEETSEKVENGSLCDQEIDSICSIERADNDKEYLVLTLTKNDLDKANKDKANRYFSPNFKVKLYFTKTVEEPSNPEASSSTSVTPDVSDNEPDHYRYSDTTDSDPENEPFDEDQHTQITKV

[7] = target: T3, Receptor-type tyrosine-protein phosphatase beta; assay: Inhibition of PTP-beta receptor using […] as substrate by colorimetric analysis
[8] = target: T5, M-phase inducer phosphatase 1 (Homo sapiens, UniProt P30304); assay: Inhibition of N-terminal His-tagged Cdc25a catalytic domain expressed in Escherichia coli BL21(DE3) using 3-O-Methylfluorescein phosphate as substrate incubated for 10 mins prior to substrate addition by fluorometry; procedure, shortened: as §1
T5 sequence (P30304 whole entry): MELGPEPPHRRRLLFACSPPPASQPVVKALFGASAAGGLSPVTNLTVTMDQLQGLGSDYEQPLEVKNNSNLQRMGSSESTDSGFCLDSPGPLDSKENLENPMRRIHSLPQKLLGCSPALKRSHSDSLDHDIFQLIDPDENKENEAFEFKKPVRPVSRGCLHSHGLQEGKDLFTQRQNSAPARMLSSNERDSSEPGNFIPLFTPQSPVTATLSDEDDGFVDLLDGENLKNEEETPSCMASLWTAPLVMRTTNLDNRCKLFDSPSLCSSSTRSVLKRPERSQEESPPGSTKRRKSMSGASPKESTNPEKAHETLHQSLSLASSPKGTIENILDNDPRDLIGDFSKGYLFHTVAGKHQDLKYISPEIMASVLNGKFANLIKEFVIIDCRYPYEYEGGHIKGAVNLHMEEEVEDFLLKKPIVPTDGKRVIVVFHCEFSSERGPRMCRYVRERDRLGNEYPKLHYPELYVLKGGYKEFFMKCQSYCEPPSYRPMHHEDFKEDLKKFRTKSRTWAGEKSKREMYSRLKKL

[9] = target: T6, M-phase inducer phosphatase 2 (Homo sapiens, UniProt P30305); assay: Inhibition of N-terminal His-tagged Cdc25b catalytic domain expressed in Escherichia coli BL21(DE3) using 3-O-Methylfluorescein phosphate as substrate incubated for 10 mins prior to substrate addition by fluorometry; procedure, shortened: as §1
T6 sequence (P30305 whole entry): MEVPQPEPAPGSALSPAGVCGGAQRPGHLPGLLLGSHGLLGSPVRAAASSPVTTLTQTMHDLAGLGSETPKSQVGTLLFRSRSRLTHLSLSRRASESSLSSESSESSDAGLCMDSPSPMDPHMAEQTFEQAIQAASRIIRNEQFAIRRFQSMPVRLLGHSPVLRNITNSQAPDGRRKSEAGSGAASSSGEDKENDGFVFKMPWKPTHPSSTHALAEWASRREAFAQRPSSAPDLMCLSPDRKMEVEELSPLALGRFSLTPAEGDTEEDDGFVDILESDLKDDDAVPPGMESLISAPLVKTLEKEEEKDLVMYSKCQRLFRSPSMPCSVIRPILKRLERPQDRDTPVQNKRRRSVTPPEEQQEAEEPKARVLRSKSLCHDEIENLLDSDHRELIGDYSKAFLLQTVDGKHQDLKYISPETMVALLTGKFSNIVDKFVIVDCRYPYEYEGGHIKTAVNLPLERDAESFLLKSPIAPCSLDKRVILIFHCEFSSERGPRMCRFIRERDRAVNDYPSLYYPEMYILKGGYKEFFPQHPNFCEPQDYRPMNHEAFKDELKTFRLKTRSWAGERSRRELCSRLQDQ

[10] = target: T6, M-phase inducer phosphatase 2; assay: Inhibition of N-terminal His-tagged Cdc25b catalytic domain expressed in Escherichia coli BL21(DE3) using 3-O-Methylfluorescein phosphate as substrate by secondary plot analysis
Procedure, shortened: (§2)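 Steady-state kinetics of the Cdc25a and Cdc25b catalytic domains with varying OMFP and several arylstibonate concentrations. Run at 20 °C in 100 mM Tris pH 7.4 with 2 mM DTT, after a 10 min RT enzyme–inhibitor preincubation. Fluorescence read at ex 485/em 525 nm. Michaelis–Menten plots give apparent Km and Vmax; secondary plots give Ki.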

[11] = target: T5, M-phase inducer phosphatase 1; assay: Inhibition of N-terminal His-tagged Cdc25a catalytic domain expressed in Escherichia coli BL21(DE3) using 3-O-Methylfluorescein phosphate as substrate by secondary plot analysis; procedure, shortened: as §2
[12] = target: T7, Phosphatidylglycerophosphatase and protein-tyrosine phosphatase 1 (Homo sapiens, UniProt Q8WUK0); assay: Inhibition of PTPMT1 using 3-O-Methylfluorescein phosphate as substrate incubated for 10 mins prior to substrate addition by fluorometry; procedure, shortened: as §1
T7 sequence (Q8WUK0 whole entry): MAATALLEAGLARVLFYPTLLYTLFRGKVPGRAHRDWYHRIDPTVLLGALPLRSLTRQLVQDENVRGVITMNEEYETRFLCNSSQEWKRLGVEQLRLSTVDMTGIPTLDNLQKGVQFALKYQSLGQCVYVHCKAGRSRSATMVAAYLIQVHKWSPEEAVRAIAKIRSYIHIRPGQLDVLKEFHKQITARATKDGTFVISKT

| Compound | IC50 [1] [µM] | IC50 [2] [µM] | IC50 [3] [µM] | IC50 [4] [µM] | IC50 [5] [µM] | IC50 [6] [µM] | IC50 [7] [µM] | IC50 [8] [µM] | IC50 [9] [µM] | Ki [10] [µM] | Ki [11] [µM] | IC50 [12] [µM] |
| --- | --- | --- | --- | --- | --- | --- | --- | --- | --- | --- | --- | --- |
| O=C(O)CCc1ccc[c]([Sb](=[O])([OH])[OH])c1 | > 100 | > 100 | > 100 | 1.62 | > 100 | 8.87 | 0.1 | 3.15 | 5.67 | 4.7 | 1.7 | 13.4 |
| O=C(O)/C=C/c1ccc[c]([Sb](=[O])([OH])[OH])c1 [(2E)-3-{3-[dihydroxy(oxo)--stibanyl]phenyl}prop-2-enoic acid] | 7.93 | > 10 | > 10 | 0.77 | > 10 | 10 | 0.1 | 0.11 | 0.6 | 0.369 | 0.072 | 1.62 |
